Test results from publication PMC6522132 (Cell chemical biology, 2017).

How the values were obtained:
wt-EphA4 LBD = wt-EphA4 LBD (Homo sapiens, UniProt P54764); assay: Isothermal titration calorimetry; assay type: binding; details: result in words
EphA4-LBD = EphA4-LBD (Homo sapiens, UniProt P54764); assay: NMR ligand titration; assay type: binding; details: result in words
In short: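 Purified human EphA4 ligand-binding domain (LBD), 13Cε-methionine-labelled for the titration, in 50 mM potassium phosphate pH 6.5 with 100 mM NaCl, at 27 °C. 2D [13C,1H]- or [15N,1H]-HSQC spectra of 50 μM LBD were compared with and without test compound. The compound was titrated at 10–50 μM against a DMSO control, and binding was read as chemical-shift changes.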

Sequence of wt-EphA4 LBD (P54764 30-209 limits assumed): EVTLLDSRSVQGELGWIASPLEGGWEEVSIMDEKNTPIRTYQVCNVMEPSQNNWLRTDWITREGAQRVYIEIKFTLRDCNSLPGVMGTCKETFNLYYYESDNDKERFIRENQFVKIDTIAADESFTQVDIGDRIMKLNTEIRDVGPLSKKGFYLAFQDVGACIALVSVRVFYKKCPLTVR
Sequence of EphA4-LBD (P54764 30-209 limits assumed): as above

CC[C@H]1CN2CC[C@]3(C(=O)Nc4ccccc43)[C@@H]2C[C@@H]1/C(=C\OC)C(=O)OC [rhyncophilin]
binding to EphA4-LBD in ITC assay (wt-EphA4 LBD): inactive | binding to EphA4-LBD in NMR assay (EphA4-LBD): inactive
